Activity calls are given as the source filed them. The calls are words filed in the database; no cut-off is given here.

The subject of test [1] is Rattus norvegicus. Put plainly: Inhibition of dopamine accumulation in striatum part of rat brain after subcutaneous administration; I= Inactive. Type of test: functional, organism-based.
The subject of test [2] is Rattus norvegicus. Put plainly: Inhibition of 5-Hydroxy tryptamine accumulation in hemispheres of rat brain after subcutaneous administration. Type of test: functional. The note with it: sc.
The subject of test [3] is Rattus norvegicus. The experiment in a line: Inhibition of dopamine accumulation in limbic part of rat brain after subcutaneous administration; I= Inactive. The class given is functional, organism-based.
The subject of test [4] is Rattus norvegicus. Put plainly: Inhibition of 5-HTP accumulation in limbic part of rat brain after subcutaneous administration of compound before 60 min to death. Type of test: functional, organism-based. The note with it: Limbic system. The procedure, abridged: (§1)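 Nonpretreated rats were given each enantiomer sc 60 min before death. NSD 1015 (100 mg/kg ip) was given 30 min before death, and 5-HTP or Dopa accumulation was measured in brain regions. Values are means ± SEM, n = 4 (some groups n = 3). Statistics: ANOVA followed by Student's t test.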

Test [5] deals with Rattus norvegicus. Put plainly: Inhibition of 5-HTP accumulation in hemisphere of rat brain after subcutaneous administration of compound before 60 min to death. The class given is functional, organism-based. In a few lines: as §1
Test [6] has as its system Rattus norvegicus. Put plainly: Inhibition of 5-Hydroxy tryptamine accumulation in striatum part of rat brain after subcutaneous administration. Type of test: functional. The note with it: sc.
For test [7], the system named is Rattus norvegicus. Put plainly: Inhibition of 5-Hydroxy tryptamine accumulation in limbic part of rat brain after subcutaneous administration. The class given is functional. The note with it: sc.
The test system of test [8] is Rattus norvegicus. The experiment in a line: Inhibition of 5-Hydroxy tryptamine accumulation in striatum part of rat brain after subcutaneous administration; I= Inactive. Type of test: functional, organism-based.
The test system of test [9] is Rattus norvegicus. The experiment in a line: Inhibition of dopamine accumulation in limbic part of rat brain after subcutaneous administration. Type of test: functional. The note with it: sc.
Test [10] deals with Rattus norvegicus. The experiment in a line: Inhibition of 5-Hydroxy tryptamine accumulation in limbic part of rat brain after subcutaneous administration; I= Inactive. The class given is functional, organism-based.
Test [11] deals with Rattus norvegicus. The experiment in a line: Inhibition of dopamine accumulation in striatum part of rat brain after subcutaneous administration. Type of test: functional. The note with it: sc.
Test [12] has as its system Rattus norvegicus. Put plainly: Inhibition of 5-Hydroxy tryptamine accumulation in hemispheres of rat brain after subcutaneous administration; I= Inactive. Type of test: functional, organism-based.
The test system of test [13] is Rattus norvegicus. The experiment in a line: Inhibition of 5-Hydroxy Tryptamine accumulation in striatum part of rat brain after subcutaneous administration. The note with it: sc. The class given is functional.
Test [14] relates to Rattus norvegicus. Put plainly: Inhibition of 5-Hydroxy Tryptamine accumulation in limbic part of rat brain after subcutaneous administration. Type of test: functional. The note with it: sc.
Test [15] deals with Rattus norvegicus. The experiment in a line: Inhibition of 5-Hydroxy Tryptamine accumulation in hemispheres of rat brain after subcutaneous administration. Type of test: functional. The note with it: sc.

For the compound `CCCN(CCC)[C@@H]1CCc2cccc(O)c2C1`, the ED50 result in the test with Rattus norvegicus [1] and with Rattus norvegicus [3] was “inactive” each time. Also, the ED50 with Rattus norvegicus [2] was 0.052 µmol/kg; in the test with Rattus norvegicus [6], 0.048 µmol/kg; in the test with Rattus norvegicus [7] it was 0.036 µmol/kg. The Concentration in the test with Rattus norvegicus [4] was determined as 63 ng/g; in the test on Rattus norvegicus [5], 44 ng/g.

For `CCCN(CCC)C1CCc2ccc(O)cc2C1` (centres undefined), the ED50 entry in the test with Rattus norvegicus [8], with Rattus norvegicus [10] and in the test with Rattus norvegicus [12] was “inactive” in each case. In addition, the ED50 with Rattus norvegicus [9] is 0.027 µmol/kg; with Rattus norvegicus [11], 0.03 µmol/kg.

In the case of `CCCN(CCC)[C@@H]1CCc2ccc(O)cc2C1`, the ED50 result in the test with Rattus norvegicus [8], in the test on Rattus norvegicus [10] and in the test on Rattus norvegicus [12] was “inactive” in each case. Besides, the results for the median effective dose (ED50) with Rattus norvegicus [9] and in the test on Rattus norvegicus [11] were 0.18 µmol/kg and 0.17 µmol/kg, respectively.

As to `CCCN(CCC)C1CCc2cccc(O)c2C1` (racemic) [8-OH-DPAT], the ED50 entry in the test on Rattus norvegicus [1] and with Rattus norvegicus [3] was “inactive” each time. In addition, the median effective dose (ED50) with Rattus norvegicus [2] came out at 0.068 µmol/kg; with Rattus norvegicus [6], 0.045 µmol/kg; with Rattus norvegicus [7], 0.048 µmol/kg.

On to `CCCN(CCC)C1CCc2c(O)cccc2C1` (centres undefined) [5-OH-DPAT], for which the ED50 entry with Rattus norvegicus [8], in the test with Rattus norvegicus [10] and in the test with Rattus norvegicus [12] was “inactive” in each case. In addition, the ED50 was determined as 0.011 µmol/kg with Rattus norvegicus [9] and 0.009 µmol/kg in the test with Rattus norvegicus [11].

Regarding `CCCN(CCC)[C@H]1CCc2cccc(O)c2C1`, the ED50 result in the test on Rattus norvegicus [1] and in the test with Rattus norvegicus [3] was “inactive” throughout. In addition, the ED50 in the test with Rattus norvegicus [13] came out at 0.075 µmol/kg; in the test with Rattus norvegicus [14] it was 0.061 µmol/kg; in the test on Rattus norvegicus [15], 0.09 µmol/kg. The Concentration worked out at 84 ng/g with Rattus norvegicus [4] and 57 ng/g in the test with Rattus norvegicus [5].

For the origin of these results see ChEMBL document CHEMBL1121677, “8-Hydroxy-2-(di-n-propylamino)tetralin, a new centrally acting 5-hydroxytryptamine receptor agonist” (1981).
